Tests used:
[1] = tested on: light touch-evoked pERK in ipsilateral dorsal horn neurons; assay: light touch-evoked pERK immunoreactivity in dorsal horn, SNI, intrathecal agents; type: in vivo, mouse; settings: intrathecal coadministration of BIBO 3304 10.0 µg with [Leu^31, Pro^34]-NPY 10.0 µg; n = 4 to 6 mice/group
[2] = tested on: SNI mice (mechanical allodynia); assay: mechanical withdrawal threshold; type: in vivo, mouse; settings: intrathecal coadministration of BIBO 3304 10.0 µg with [Leu^31, Pro^34]-NPY 10.0 µg; n = 4 to 11 mice/group
[3] = tested on: SNI mice (cold allodynia); assay: cold withdrawal duration; type: in vivo, mouse; settings: intrathecal coadministration of BIBO 3304 10.0 µg with [Leu^31, Pro^34]-NPY 10.0 µg; n = 4 to 11 mice/group
[4] = tested on: excitatory DREADD hM3DGq in spinal Y1-INs; assay: chemogenetic activation of Y1-INs: cold; type: in vivo, mouse; settings: CNO 3 mg/kg, uninjured mice, n = 8 mice/group
Procedure, shortened: (§1)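 Npy1rCre mice were given an intraspinal injection of Cre-dependent AAV8-hSyn-DIO-hM3DGq-mCitrine into the left lumbar dorsal horn; controls received mCherry virus. Mice were uninjured. CNO 3 mg/kg was given i.p. before testing. Assays: von Frey filaments to the lateral hindpaw (mechanical); a 10 μL acetone droplet to the lateral hindpaw, scoring withdrawal (cold); 52.5 C hotplate (heat). Holm-Sidak post hoc tests.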

[5] = tested on: excitatory DREADD hM3DGq in spinal Y1-INs; assay: chemogenetic activation of Y1-INs: heat; type: in vivo, mouse; settings: CNO 3 mg/kg, uninjured mice, n = 8 mice/group
Procedure, shortened: as §1

[6] = tested on: inhibitory DREADD hM4DGi in spinal Y1-INs; assay: chemogenetic inhibition of Y1-INs: cold; type: in vivo, mouse; settings: CNO 3 mg/kg i.p., n = 7 mice/group
Procedure, shortened: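 Npy1rCre mice were given intraspinal AAV8-hSyn-DIO-hM4DGi into the left lumbar (L3–L4) DH, which expresses Gi-DREADD in Y1-INs. CNO 3 mg/kg i.p. was dosed pre- or post-SNI. Cold sensitivity was scored as the withdrawal response to a 10 μL acetone droplet on the lateral hindpaw. Analysis used two-way ANOVA and Holm-Sidak post hoc tests; data are means ± SEM.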

[7] = tested on: excitatory DREADD hM3DGq in spinal Y1-INs; assay: chemogenetic activation of Y1-INs: spontaneous nocifensive behavior; type: in vivo, mouse; settings: CNO 3 mg/kg i.p., n = 3 to 5 mice/group
Procedure, shortened: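 Cre-dependent AAV8-hSyn-DIO-hM3DGq-mCitrine or mCherry control virus was injected into the left lumbar dorsal horn of uninjured Npy1rCre mice. CNO (3 mg/kg, i.p.) or saline was given, then behaviour was videotaped. Scored: nocifensive acts (lifting, flapping, shaking, licking, guarding) and itch-like acts (biting, scratching), each directed to the ipsilateral or contralateral hind limb. Three-way RM ANOVA, Holm-Sidak post hoc.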

[8] = tested on: inhibitory DREADD hM4DGi in spinal Y1-INs; assay: chemogenetic inhibition of Y1-INs: conditioned place preference; type: in vivo, mouse; settings: CNO 3 mg/kg i.p., SNI mice, n = 10 to 11 mice/group
Procedure, shortened: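 SNI Npy1rCre mice carried either intraspinal (left lumbar DH) Cre-dependent hM4DGi or control mCherry virus. After conditioning with CNO (3 mg/kg i.p.) paired to one chamber, time spent in the CNO-paired chamber was recorded. Groups were compared with an unpaired two-tailed Student's t test; data are means ± SEM.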

[9] = tested on: inhibitory DREADD hM4DGi in spinal Y1-INs; assay: chemogenetic inhibition of Y1-INs: light touch-evoked pERK; type: in vivo, mouse; settings: CNO 3 mg/kg i.p., SNI mice, n = 7 mice/group
Procedure, shortened: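 Y1-INs in Npy1rCre mice were targeted by left lumbar (L3–L4) DH injection of AAV8-hSyn-DIO-hM4DGi. In SNI mice, CNO (3 mg/kg i.p.) was followed by light brushing of the lateral hindpaw. Ipsilateral lumbar DH sections were then immunostained for pERK and quantified in the superficial laminae. Groups were compared by unpaired two-tailed Student's t test; data are means ± SEM.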

[10] = tested on: excitatory DREADD hM3DGq in spinal Y1-INs; assay: chemogenetic activation of Y1-INs: conditioned place aversion; type: in vivo, mouse; settings: CNO 3 mg/kg i.p., uninjured mice, n = 10 to 11 mice/group
DREADD = settings: CNO 3 mg/kg; cited from earlier work
[11] = tested on: inhibitory DREADD hM4DGi in spinal Y1-INs; assay: chemogenetic inhibition of Y1-INs: mechanical withdrawal threshold; type: in vivo, mouse; settings: CNO 3 mg/kg i.p., n = 7 mice/group
Procedure, shortened: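 Adult Npy1rCre mice received intraspinal Cre-dependent AAV8-hSyn-DIO-hM4DGi (mCherry-tagged) into the left lumbar DH at L3–L4. CNO (3 mg/kg, i.p.) was given either before or after SNI. Calibrated von Frey filaments were applied to the lateral hindpaw to measure withdrawal thresholds. Statistics used two-way ANOVA with Holm-Sidak post hoc tests, and data are shown as means ± SEM.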

[12] = tested on: excitatory DREADD hM3DGq in spinal Y1-INs; assay: chemogenetic activation of Y1-INs: open field testing; type: in vivo, mouse; settings: CNO 3 mg/kg, 60 min, n = 6 mice/group
Procedure, shortened: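 Uninjured Npy1rCre mice carried left lumbar dorsal-horn Cre-dependent hM3DGq or mCherry virus. Immediately after CNO (3 mg/kg, i.p.), mice were placed in a novel open field for 60 min. […] Averaged activity shown as heat maps. Student's unpaired two-tailed t test.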

[13] = tested on: excitatory DREADD hM3DGq in spinal Y1-INs; assay: chemogenetic activation of Y1-INs: mechanical; type: in vivo, mouse; settings: CNO 3 mg/kg, uninjured mice, n = 8 mice/group
Procedure, shortened: as §1

[14] = tested on: spinal cord transient firing neurons; settings: cited from earlier work
Y1 receptors = settings: intrathecal; rodent models of chronic pain; cited from earlier work

Molecule: NC(=O)NCc1ccc(CNC(=O)[C@@H](CCCN=C(N)N)NC(=O)C(c2ccccc2)c2ccccc2)cc1 [BIBO 3304]
- effect on Y1 agonist-induced reduction of light touch-evoked pERK [1]: this effect is abolished with coadministration of the Y1 antagonist
- effect on Y1 agonist-induced mechanical anti-allodynia [2]: abolishes
- effect on Y1 agonist-induced cold anti-allodynia [3]: abolishes

Molecule: C[N+]1([O-])CCN(C2=Nc3cc(Cl)ccc3Nc3ccccc32)CC1 [CNO, clozapine N-oxide]
- cold (acetone droplet withdrawal) hypersensitivity [4]: hypersensitivity
- heat (52.5 C hotplate) hypersensitivity [5]: hypersensitivity
- SNI-induced cold hypersensitivity ([6]; post-SNI): abolished both mechanical and cold hypersensitivity
- cold withdrawal thresholds before SNI ([6]; pre-SNI): does not alter mechanical or cold withdrawal thresholds before SNI
- spontaneous nocifensive behaviors ([7]; control (mCherry) virus): but not control (mCherry) virus
- itch-like (biting or scratching) behaviors ([7]; hM3DGq, uninjured mice): but not itch-like (biting or scratching) behaviors
- spontaneous nocifensive behaviors, contralateral hind limb ([7]; hM3DGq, uninjured mice): but not contralateral, hind limb
- conditioned place preference (time in CNO-paired chamber) ([8]; control virus (mCherry)): but not control virus (mCherry) spent more time in the CNO-paired chamber
- conditioned place preference (time in CNO-paired chamber) ([8]; hM4DGi): spent more time in the CNO-paired chamber
- light touch-evoked pERK in the superficial DH [9]: reduced light-touch evoked pERK in the superficial DH
- conditioned place aversion [10]: produced a robust CPA
- time to alter DREADD-dependent neuronal activity (DREADD): ≤ 15 min
- SNI-induced mechanical hypersensitivity ([11]; post-SNI): abolished both mechanical and cold hypersensitivity
- mechanical withdrawal thresholds before SNI ([11]; pre-SNI): does not alter mechanical or cold withdrawal thresholds before SNI
- grooming-like behaviors (stereotypic episode activity count) [12]: increased grooming-like (stereotypic episode activity count) behaviors
- movement in open field [12]: continuous movement
- rest in open field [12]: lack of rest
- mechanical (vF) hypersensitivity [13]: hypersensitivity

Molecule: NCC1(CC(=O)O)CCCCC1 [gabapentin]
- frequency and amplitude of sEPSCs [14]: reducing both the frequency and amplitude of sEPSCs

Molecule: neuropeptide Y [NPY]
- behavioral and spinal molecular signs of hyperalgesia (Y1 receptors): reduces the behavioral and spinal molecular signs of hyperalgesia
